Data reported in ChEMBL document CHEMBL1154417, “In vitro antiviral activity of the novel, tyrosyl-based human immunodeficiency virus (HIV) type 1 protease inhibitor brecanavir (GW640385) in combination with other antiretrovirals and against a panel of protease inhibitor-resistant HIV” (Antimicrob Agents Chemother, 2007).
Active and inactive are the calls of the source. The rule behind the calls is not given here.

What was measured:
Protease [1] = target: T1, Protease (Human immunodeficiency virus 1, UniProt Q9YQ12); assay: Inhibition of HIV1 protease by fluorescent peptide substrate based assay
T1 sequence (Q9YQ12 whole entry): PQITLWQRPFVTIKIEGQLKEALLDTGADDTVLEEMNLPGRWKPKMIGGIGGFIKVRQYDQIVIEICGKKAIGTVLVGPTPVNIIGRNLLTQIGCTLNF
Summary of the method: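 HIV-1 protease Ki from a continuous fluorescence activity assay using a fluorescent peptide substrate. Alternatively, Ki was calculated from the association and dissociation rate constants of the enzyme-inhibitor complex.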

[2] = system: Human immunodeficiency virus 1; assay: Ratio of EC50 for HIV1 drug resistant mutant isolates from protease inhibitor treated HIV patient to EC50 for drug sensitive HIV1 NL4-3; assay type: functional
Summary of the method: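 Recombinant virus assay with clinical isolates from PI-experienced patients (94 isolates). Fold change is the EC50 against each isolate over the EC50 against reference wild-type HIV-1 NL4-3.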

[3] = system: Human immunodeficiency virus 1; assay: Antiviral activity against HIV1 drug resistant mutant isolates from protease inhibitor treated HIV patient; assay type: functional, organism-based
Protease [4] = target: T1, Protease; assay: Inhibition of HIV1 protease
Summary of the method: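 Ki derived either from a continuous fluorescence activity assay of HIV-1 protease or from the ratio of the dissociation first-order rate constant to the bimolecular association rate constant for enzyme–inhibitor binding.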

[5] = system: Human immunodeficiency virus 1; assay: Antiviral activity against HIV1 BaL in human PBMC assessed as blockade of reverse transcriptase activity; assay type: functional, organism-based; conditions: Human immunodeficiency virus 1, BaL
Summary of the method: (§1)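 PHA-stimulated PBMCs, 8 × 10^6 cells/ml in RPMI with 20% FBS and 10% IL-2, preincubated 1 h at 37°C with compound serially diluted fourfold. Then infected with virus premixed with compound (IIIB for line 2, Ba-L for line 3). After 7 days, RT activity measured in supernatant. EC50 from mean percent inhibition; n = 3 for IIIB, 8 for Ba-L.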

[6] = system: Human immunodeficiency virus 1; assay: Antiviral activity against HIV1 NL4-3; assay type: functional, organism-based; conditions: Human immunodeficiency virus 1, NL4-3
[7] = system: Human immunodeficiency virus 1; assay: Antiviral activity against HIV1 HXB2 in human MT4 cells assessed as inhibition of viral-induced viral cytopathic effect in presence of 10% fetal bovine serum by MTS assay; assay type: functional, organism-based; conditions: Human immunodeficiency virus 1, HXB2, MT4
Summary of the method: (§2)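 MT-4 cells batch-infected with HIV-1 HXB2 at MOI 0.0001 for 1 h at 37°C. Cells then plated at 4 × 10^4 per well onto serially diluted compound in medium containing 10% or 40% FBS, or 10–40% human serum. After 5 days, EC50 from MTS viability.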

[8] = system: Human immunodeficiency virus 1; assay: Antiviral activity against HIV1 HXB2 in human MT4 cells assessed as inhibition of viral-induced viral cytopathic effect in presence of 10% fetal bovine serum and 20% human serum by MTS assay; assay type: functional, organism-based; conditions: Human immunodeficiency virus 1, HXB2, MT4; summary of the method: as §2
[9] = system: Human immunodeficiency virus 1; assay: Antiviral activity against HIV1 HXB2 in human MT4 cells assessed as inhibition of viral-induced viral cytopathic effect in presence of 10% fetal bovine serum and 10% human serum by MTS assay; assay type: functional, organism-based; conditions: Human immunodeficiency virus 1, HXB2, MT4; summary of the method: as §2
[10] = system: Human immunodeficiency virus 1; assay: Antiviral activity against HIV1 HXB2 in human MT4 cells assessed as inhibition of viral-induced viral cytopathic effect in presence of 10% fetal bovine serum and 30% human serum by MTS assay; assay type: functional, organism-based; conditions: Human immunodeficiency virus 1, HXB2, MT4; summary of the method: as §2
[11] = system: Human immunodeficiency virus 1; assay: Antiviral activity against HIV1 HXB2 in human MT4 cells assessed as inhibition of viral-induced viral cytopathic effect in presence of 10% fetal bovine serum and 40% human serum by MTS assay; assay type: functional, organism-based; conditions: Human immunodeficiency virus 1, HXB2, MT4; summary of the method: as §2
[12] = system: Human immunodeficiency virus 1; assay: Antiviral activity against HIV1 HXB2 in human MT4 cells assessed as inhibition of viral-induced viral cytopathic effect in presence of 40% fetal bovine serum by MTS assay; assay type: functional, organism-based; conditions: Human immunodeficiency virus 1, HXB2, MT4; summary of the method: as §2
[13] = system: Human immunodeficiency virus 1; assay: Ratio of EC50 for HIV1 HXB2 in presence of 30% human serum to EC50 for HIV1 HXB2 in presence of 10% fetal bovine serum; assay type: functional; summary of the method: as §2
[14] = system: Human immunodeficiency virus 1; assay: Ratio of EC50 for HIV1 HXB2 in presence of 10% human serum to EC50 for HIV1 HXB2 in presence of 10% fetal bovine serum; assay type: functional; summary of the method: as §2
[15] = system: Human immunodeficiency virus 1; assay: Ratio of EC50 for HIV1 HXB2 in presence of 20% human serum to EC50 for HIV1 HXB2 in presence of 10% fetal bovine serum; assay type: functional; summary of the method: as §2
[16] = system: Human immunodeficiency virus 1; assay: Ratio of EC50 for HIV1 HXB2 in presence of 40% human serum to EC50 for HIV1 HXB2 in presence of 10% fetal bovine serum; assay type: functional; summary of the method: as §2
[17] = system: Human immunodeficiency virus 1; assay: Ratio of EC50 for HIV1 HXB2 in presence of 40% fetal bovine serum to EC50 for HIV1 HXB2 in presence of 10% fetal bovine serum; assay type: functional; summary of the method: as §2
[18] = system: Human immunodeficiency virus 1; assay: Antiviral activity against HIV1 HXB2 in human HeLa cells by HeLa-CD4 MAGI assay; assay type: functional, organism-based; conditions: Human immunodeficiency virus 1, HXB2, HeLa
Summary of the method: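 HeLa-CD4-LTR-β-gal cells kept in DMEM with 10% FBS and infected with HIV-1 HXB2 in a single-round assay. Read-out is β-galactosidase activity; n = 2; tested up to about 50 μM, the solubility limit.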

[19] = system: Human immunodeficiency virus 1; assay: Antiviral activity against HIV1 3B in human MT4 cells assessed as inhibition of viral-induced viral cytopathic effect by MTS assay; assay type: functional, organism-based; conditions: Human immunodeficiency virus 1, 3B
Summary of the method: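 MT-4 cells in RPMI 1640 with 20% FBS, 20% IL-2 and gentamicin, 5 × 10^5 cells/ml, infected with HIV-1 IIIB at 100 TCID50 per well for 1 h at 37°C. Cells diluted sixfold onto serially diluted compound and incubated 5 days. Cytopathic effect read by MTS staining at OD 492 nm. EC50 by Hill-equation curve fit; n = 8.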

[20] = Selectivity index, ratio of CCIC50 for human MT4 cells to IC50 for HIV1 3B; assay type: functional
[21] = system: Human immunodeficiency virus 1; assay: Antiviral activity against HIV1 HXB2 in human HeLa cells up to 50 uM by HeLa-CD4 MAGI assay; assay type: functional, organism-based
Summary of the method: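 HeLa-CD4-LTR-β-gal cells grown in DMEM with 10% FBS and infected with HIV-1 HXB2 for a single round of infection. Read-out is β-galactosidase activity. Tested up to the solubility limit (about 50 μM). EC50 from 2 determinations.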

[22] = Cytotoxicity against human MT4 cells; assay type: cell-based; conditions: read-out: CCIC50
Summary of the method: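 Mock-infected MT-4 cells run in parallel with the HIV-1 IIIB antiviral assay, in RPMI 1640 with FBS, IL-2 and gentamicin. Incubated 5 days at 37°C, 5% CO2, then MTS viability read at OD 492 nm. Highest concentration tested 25 μM. Reported as CCIC50.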

[23] = Cytotoxicity against human IM9 cells; assay type: cell-based, IM-9; conditions: read-out: CCIC50
Summary of the method: (§3)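 Uninfected B- and T-cell lines were exposed to serially diluted compound up to a highest concentration of 25 μM. The cell culture 50% inhibitory concentration (CCIC50) was determined.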

[24] = Protein binding in human plasma; assay type: ADME, cell-free; conditions: read-out: PPB (converted)
[25] = Cytotoxicity against human U937 cells; assay type: cell-based, U-937
[26] = Cytotoxicity against human MOLT4 cells; assay type: cell-based, MOLT-4; conditions: read-out: CCIC50; summary of the method: as §3
[27] = system: Human immunodeficiency virus 1; assay: Ratio of EC50 for HIV1 HXB2 in presence of 40 mg/ml HSA and 1 mg/ml alpha1-acid glycoprotein to EC50 for HIV1 HXB2; assay type: functional
Summary of the method: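 Same MT-4/HXB2 batch-infection format (MOI 0.0001, 1 h, 4 × 10^4 cells/well, 5-day MTS read-out), run with 40 mg/ml human serum albumin plus 1 mg/ml α1-acid glycoprotein.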

[28] = system: Human immunodeficiency virus 1; assay: Antiviral activity against HIV1 3B in human PBMC assessed as blockade of reverse transcriptase activity; assay type: functional, organism-based; conditions: Human immunodeficiency virus 1, 3B; summary of the method: as §1
[29] = system: Human immunodeficiency virus 1; assay: Antiviral activity against HIV1 HXB2 in human MT4 cells assessed as inhibition of viral-induced viral cytopathic effect by MTS assay; assay type: functional, organism-based; conditions: Human immunodeficiency virus 1, HXB2, MT4; summary of the method: as §2

CC(C)CN(C[C@@H](O)[C@H](Cc1ccccc1)NC(=O)O[C@H]1CCOC1)S(=O)(=O)c1ccc(N)cc1
Ki (Protease [1]): 0.057 nM | Ratio EC50 [2]: 13.7 | EC50 [3]: 190 nM | Ki (Protease [4]): 0.036 nM | EC50 [5]: 57 nM | EC50 [6]: 15.3 nM

CC(C)CN(C[C@@H](O)[C@H](Cc1ccccc1)NC(=O)O[C@H]1CO[C@H]2OCC[C@H]21)S(=O)(=O)c1ccc(N)cc1
EC50 [7]: 5.6 nM | EC50 [8]: 15 nM | EC50 [9]: 11 nM | EC50 [10]: 19 nM | EC50 [3]: 4.6 nM | EC50 [11]: 22 nM | EC50 [12]: 11 nM | EC50 [5]: 2.8 nM | EC50 [6]: 0.78 nM

CCC[C@@]1(CCc2ccccc2)CC(O)=C([C@H](CC)c2cccc(NS(=O)(=O)c3ccc(C(F)(F)F)cn3)c2)C(=O)O1
Ki (Protease [1]): 0.008 nM | Ratio EC50 [13]: 14.1 | EC50 [7]: 40.9 nM | Ratio EC50 [2]: 2.4 | EC50 [8]: 507 nM | EC50 [9]: 310 nM | EC50 [10]: 580 nM | EC50 [3]: 190 nM | Ratio EC50 [14]: 7.7 | Ratio EC50 [15]: 12.4 | EC50 [11]: 660 nM | EC50 [5]: 304 nM | Ratio EC50 [16]: 16 | EC50 [6]: 76.2 nM

CC(C)(C)NC(=O)[C@@H]1CN(Cc2cccnc2)CCN1C[C@@H](O)C[C@@H](Cc1ccccc1)C(=O)N[C@H]1c2ccccc2C[C@H]1O.O
Ratio EC50 [2]: 26 | EC50 [3]: 220 nM | EC50 [6]: 9.8 nM

Cc1c(O)cccc1C(=O)N[C@@H](CSc1ccccc1)[C@H](O)CN1C[C@H]2CCCC[C@H]2C[C@H]1C(=O)NC(C)(C)C
EC50 [5]: 36 nM

COC(=O)N[C@H](C(=O)N[C@@H](Cc1ccccc1)[C@@H](O)CN(Cc1ccc(-c2ccccn2)cc1)NC(=O)[C@@H](NC(=O)OC)C(C)(C)C)C(C)(C)C [ATAZANAVIR]
Ratio EC50 [2]: 26 | EC50 [3]: 47 nM | EC50 [5]: 4.4 nM | EC50 [6]: 1.7 nM

Cc1nc(COc2ccc(C[C@H](NC(=O)O[C@H]3CO[C@H]4OCC[C@H]43)[C@H](O)CN(CC(C)C)S(=O)(=O)c3ccc4c(c3)OCO4)cc2)cs1 [BRECANAVIR]
Ratio EC50 [13]: 3.6 | EC50 [7]: 0.7 nM | Ratio EC50 [2]: 6.6 | Ratio EC50 [17]: 1.6 | EC50 [18]: > 90000 nM | EC50 [19]: 0.44 nM | Ratio [20]: >55000 | Activity [21]: inactive | CC50 [22]: > 25000 nM | CC50 [23]: > 25000 nM | EC50 [8]: 2.2 nM | EC50 [9]: 1.4 nM | EC50 [10]: 2.6 nM | EC50 [3]: 0.88 nM | fraction unbound [24]: 0.02 | Ratio EC50 [14]: 1.9 | CC50 [25]: > 25000 nM | CC50 [26]: > 25000 nM | Ratio EC50 [27]: 8.2 | Ratio EC50 [15]: 2.2 | EC50 [28]: 0.2 nM | EC50 [11]: 3.8 nM | EC50 [12]: 1.1 nM | EC50 [5]: 0.42 nM | Ratio EC50 [16]: 5.2 | EC50 [6]: 0.18 nM | EC50 [29]: 0.53 nM

Cc1cccc(C)c1OCC(=O)N[C@@H](Cc1ccccc1)[C@@H](O)C[C@H](Cc1ccccc1)NC(=O)[C@H](C(C)C)N1CCCNC1=O [LOPINAVIR]
Ratio EC50 [2]: 43 | EC50 [3]: 230 nM | EC50 [6]: 4.4 nM
